From ChEMBL document CHEMBL5550111, “Design, synthesis and biological evaluation of aryloxy thiophosphoramidate triesters of anticancer nucleoside analogues” (Bioorg Med Chem, 2024)
pIC50: −log10 of the molar value.

Tests used:
[1] = Prodrug activation assessed as carboxypeptidase Y (unknown origin) mediated (2S)-2-[[[(2R,3R,5R)-5-(4-amino-2-oxo-pyrimidin-1-yl)-4,4-difluoro-3-hydroxy-tetrahydrofuran-2-yl]methoxy-hydroxy-phosphoryl]amino]propanoic acid formation from intermediate (2S)-2-[[[(2R,3R,5R)-5-(4-amino-2-oxo-pyrimidin-1-yl)-4,4-difluoro-3-hydroxy-tetrahydrofuran-2-yl]methoxy-phenoxy-phosphinothioyl]amino]propanoic acid at 5 mg measured for 48 hrs by 31P-NMR assay
Outline: (§1)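 Thiophosphoramidate (5 mg, about 0.008 mmol) dissolved in 150 µL acetone-d6, with 300 µL TRIZMA buffer pH 7.6 added. Enzymatic conversion followed by 31P-NMR.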

COLO 205 [2] = assay: Cytotoxicity against human COLO 205 cells assessed as maximum inhibition of cell viability upto 198 uM incubated for 72 hrs by MTS assay relative to control; format: functional; settings: up to 198 µM
Outline: (§2)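 Cells seeded at 0.5 to 100 × 10^3 per well the day before drug addition, then exposed to compound for 72 h. MTS added afterwards, with a further 4 h at 37 °C, and absorbance read. Tested in duplicate at 9 serial 3.16-fold dilutions, top concentration 198 μM. MI% is the maximum inhibition of viability across the tested range.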

MDA-MB-231 [3] = assay: Cytotoxicity against human MDA-MB-231 cells assessed as inhibition of cell viability incubated for 72 hrs by MTS assay; format: functional, cell-based; settings: MDA-MB-231, 72 h
Outline: (§3)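 Cells seeded at 0.5 to 100 × 10^3 per well the day before treatment, then exposed for 72 h to 9 serial concentrations (3.16-fold dilutions, top 198 μM), in duplicate. MTS added for a final 4 h at 37 °C and absorbance read. IC50 is the concentration giving 50% loss of viability. MI% is the maximum inhibition over the tested range.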

MDA-MB-231 [4] = assay: Cytotoxicity against human MDA-MB-231 cells assessed as maximum inhibition of cell viability upto 198 uM incubated for 72 hrs by MTS assay relative to control; format: functional; settings: up to 198 µM; outline: as §2
HT-29 [5] = assay: Cytotoxicity against human HT-29 cells assessed as inhibition of cell viability incubated for 72 hrs by MTS assay; format: functional, cell-based; settings: HT-29, 72 h; outline: as §3
A2780 [6] = assay: Cytotoxicity against human A2780 cells assessed as inhibition of cell viability incubated for 72 hrs by MTS assay; format: functional, cell-based; settings: A2780, 72 h; outline: as §3
SK-MES-1 [7] = assay: Cytotoxicity against human SK-MES-1 cells assessed as maximum inhibition of cell viability upto 198 uM incubated for 72 hrs by MTS assay relative to control; format: functional; settings: up to 198 µM; outline: as §2
MIA PaCa-2 [8] = assay: Cytotoxicity against human MIA PaCa-2 cells assessed as maximum inhibition of cell viability upto 198 uM incubated for 72 hrs by MTS assay relative to control; format: functional; settings: up to 198 µM; outline: as §2
MIA PaCa-2 [9] = assay: Cytotoxicity against human MIA PaCa-2 cells assessed as inhibition of cell viability incubated for 72 hrs by MTS assay; format: functional, cell-based; settings: MIA PaCa-2, 72 h; outline: as §3
RT112/84 [10] = assay: Cytotoxicity against human RT112/84 cells assessed as inhibition of cell viability incubated for 72 hrs by MTS assay; format: functional, cell-based; settings: RT112/84, 72 h; outline: as §3
PANC-1 [11] = assay: Cytotoxicity against human PANC-1 cells assessed as maximum inhibition of cell viability upto 198 uM incubated for 72 hrs by MTS assay relative to control; format: functional; settings: up to 198 µM; outline: as §2
PC-3 [12] = assay: Cytotoxicity against human PC-3 cells assessed as maximum inhibition of cell viability upto 198 uM incubated for 72 hrs by MTS assay relative to control; format: functional; settings: up to 198 µM; outline: as §2
HT-29 [13] = assay: Cytotoxicity against human HT-29 cells assessed as maximum inhibition of cell viability upto 198 uM incubated for 72 hrs by MTS assay relative to control; format: functional; settings: up to 198 µM; outline: as §2
PC-3 [14] = assay: Cytotoxicity against human PC-3 cells assessed as inhibition of cell viability incubated for 72 hrs by MTS assay; format: functional, cell-based; settings: PC-3, 72 h; outline: as §3
A2780 [15] = assay: Cytotoxicity against human A2780 cells assessed as maximum inhibition of cell viability upto 198 uM incubated for 72 hrs by MTS assay relative to control; format: functional; settings: up to 198 µM; outline: as §2
[16] = Cytotoxicity against human T24/83 cells assessed as inhibition of cell viability incubated for 72 hrs by MTS assay; format: functional, cell-based; settings: T24/83, 72 h; outline: as §3
RT112/84 [17] = assay: Cytotoxicity against human RT112/84 cells assessed as maximum inhibition of cell viability upto 198 uM incubated for 72 hrs by MTS assay relative to control; format: functional; settings: up to 198 µM; outline: as §2
BXPC-3 [18] = assay: Cytotoxicity against human BXPC-3 cells assessed as inhibition of cell viability incubated for 72 hrs by MTS assay; format: functional, cell-based; settings: BXPC-3, 72 h; outline: as §3
[19] = Prodrug activation assessed as carboxypeptidase Y (unknown origin) mediated intermediate (2S)-2-[[[(2R,3R,5R)-5-(4-amino-2-oxo-pyrimidin-1-yl)-4,4-difluoro-3-hydroxy-tetrahydrofuran-2-yl]methoxy-phenoxy-phosphinothioyl]amino]propanoic acid formation at 5 mg measured after 5 hrs by 31P-NMR assay; parameters: species or system Homo sapiens; outline: as §1
SK-MES-1 [20] = assay: Cytotoxicity against human SK-MES-1 cells assessed as inhibition of cell viability incubated for 72 hrs by MTS assay; format: functional, cell-based; settings: SK-MES-1, 72 h; outline: as §3
COLO 205 [21] = assay: Cytotoxicity against human COLO 205 cells assessed as inhibition of cell viability incubated for 72 hrs by MTS assay; format: functional, cell-based; settings: COLO 205, 72 h; outline: as §3
OVCAR-3 [22] = assay: Cytotoxicity against human OVCAR-3 cells assessed as maximum inhibition of cell viability upto 198 uM incubated for 72 hrs by MTS assay relative to control; format: functional; settings: up to 198 µM; outline: as §2
PANC-1 [23] = assay: Cytotoxicity against human PANC-1 cells assessed as inhibition of cell viability incubated for 72 hrs by MTS assay; format: functional, cell-based; settings: PANC-1, 72 h; outline: as §3
HepG2 [24] = assay: Cytotoxicity against human HepG2 cells assessed as maximum inhibition of cell viability upto 198 uM incubated for 72 hrs by MTS assay relative to control; format: functional; settings: up to 198 µM; outline: as §2
BXPC-3 [25] = assay: Cytotoxicity against human BXPC-3 cells assessed as maximum inhibition of cell viability upto 198 uM incubated for 72 hrs by MTS assay relative to control; format: functional; settings: up to 198 µM; outline: as §2
OVCAR-3 [26] = assay: Cytotoxicity against human OVCAR-3 cells assessed as inhibition of cell viability incubated for 72 hrs by MTS assay; format: functional, cell-based; settings: OVCAR-3, 72 h; outline: as §3
HepG2 [27] = assay: Cytotoxicity against human HepG2 cells assessed as inhibition of cell viability incubated for 72 hrs by MTS assay; format: functional, cell-based; settings: HepG2, 72 h; outline: as §3

With `C[C@H](NP(=S)(OC[C@H]1O[C@@H](n2ccc(N)nc2=O)C(F)(F)[C@@H]1O)Oc1ccccc1)C(=O)OCc1ccccc1` (some centres not stated) the Drug metabolism [1] was “Metabolite_Detected”, the Imax (COLO 205 [2]) was 97% and the pIC50 (MDA-MB-231 [3]) was 4.93. For the same molecule, the Imax (MDA-MB-231 [4]) was 91%, the pIC50 (HT-29 [5]) was 4.94 and the pIC50 (A2780 [6]) was 5.45. The Imax (SK-MES-1 [7]) was 94%, the Imax (MIA PaCa-2 [8]) was 99% and the pIC50 (MIA PaCa-2 [9]) was 5.42. For the same molecule, the pIC50 (RT112/84 [10]) was 6.04, the Imax (PANC-1 [11]) was 99% and the Imax (PC-3 [12]) was 96%. For the same molecule, the Imax (HT-29 [13]) was 99%, the pIC50 (PC-3 [14]) was 4.36 and the Imax (A2780 [15]) was 100%. It also gave a pIC50 [16] of 6.49, an Imax (RT112/84 [17]) of 94% and a pIC50 (BXPC-3 [18]) of 5.09. The Drug metabolism [19] was “Metabolite_Detected”, the pIC50 (SK-MES-1 [20]) was 6.04 and the pIC50 (COLO 205 [21]) was 4.65. It also gave an Imax (OVCAR-3 [22]) of 46%, a pIC50 (PANC-1 [23]) of 4.12 and an Imax (HepG2 [24]) of 98%. For the same molecule, the Imax (BXPC-3 [25]) was 95%, the pIC50 (OVCAR-3 [26]) was 4.01 and the pIC50 (HepG2 [27]) was 4.57.
